Structures are written as SMILES.

The test can be described thus: Cytotoxicity against human NCI-H1435 cells expressing CES2 gene after 5 to 6 days by MTT assay. The test is classed as functional. A digest of the protocol:
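MTT growth assay: 2000–4000 viable cells plated, left overnight at 37 °C in 5% CO₂, then exposed to a range of drug concentrations for 5–6 days. MTT added at 0.4 mg/mL final for 4 h, and formazan dissolved in 0.2 N HCl in 75% isopropanol. Absorbance normalized to vehicle control and IC₅₀ obtained from the curves.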
In general terms: Formazan colour is commonly taken as a measure of viable cells.

Compound `CCCCCOC(=O)Nc1ccc(COC(=O)N2CO[C@@H]3[C@H](C)O[C@@H](O[C@H]4C[C@](O)(C(=O)CO)Cc5c(O)c6c(c(O)c54)C(=O)c4c(OC)cccc4C6=O)C[C@@H]32)cc1` came in with a logIC50 of -6.92.

For the origin of these results see ChEMBL document CHEMBL1153806, “Preclinical efficacy of a carboxylesterase 2-activated prodrug of doxazolidine” (J Med Chem, 2009).
